# ChEMBL document CHEMBL1149086, “Antimalarial and antitumor evaluation of novel C-10 non-acetal dimers of 10beta-(2-hydroxyethyl)deoxoartemisinin” (J Med Chem, 2004)
# Key:
# Jurkat = test: Inhibitory concentration against Jurkat cells; type: functional, cell-based; details: Homo sapiens
# In short: (§1)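 HL60 (2.5 × 10⁴/well) or Jurkat (1 × 10⁵/well) in RPMI-1640 with 10% FBS and 1% L-glutamine, 5% CO2, 37 °C. Exposed to 10⁻¹⁰–10⁻⁴ M for 72 h, final DMSO below 0.5% v/v. [3H]-thymidine (0.5 μCi) added for the final 24 h. Incorporation counted by β-scintillation.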
# CCRF-CEM [1] = test: Concentration of the drug required to achieve 50% cytotoxicity against leukemia CCRF-CEM cell line; type: cell-based; details: human
# CCRF-CEM [2] = test: Concentration of the drug required to achieve 50% cytotoxicity against leukemia HL-60(TB) cell line; type: cell-based; details: human
# CCRF-CEM [3] = test: Concentration required to achieve total growth inhibition against leukemia CCRF-CEM cell line; type: functional; details: Homo sapiens
# COLO 205 [4] = test: inhibition against colon COLO 205 cancer cell line; type: functional; details: Homo sapiens
# CCRF-CEM [5] = test: inhibition against leukemia CCRF-CEM cell line; type: functional; details: Homo sapiens
# COLO 205 [6] = test: Concentration of the drug required to achieve 50% cytotoxicity against colon COLO 205 cancer cell line; type: cell-based; details: human
# COLO 205 [7] = test: Concentration required to achieve total growth inhibition against colon COLO 205 cancer cell line; type: functional; details: Homo sapiens
# HCT-15 [8] = test: Concentration required to achieve total growth inhibition against colon HCT-15 cancer cell line; type: functional; details: Homo sapiens
# HCT-15 [9] = test: Concentration of the drug required to achieve 50% cytotoxicity against colon HCT-15 cancer cell line; type: cell-based; details: human
# HCT-116 [10] = test: Concentration required to achieve total growth inhibition against colon HCT116 cancer cell line; type: functional; details: Homo sapiens
# HCT-15 [11] = test: inhibition against colon HCT-15 cancer cell line; type: functional; details: Homo sapiens
# HL-60 [12] = test: inhibition against leukemia HL-60(TB) cell line; type: functional; details: Homo sapiens
# HL-60 [13] = test: Concentration required to achieve total growth inhibition against leukemia HL-60(TB) cell line; type: functional; details: Homo sapiens
# HCT-116 [14] = test: Concentration of the drug required to achieve 50% cytotoxicity against colon HCT116 cancer cell line; type: cell-based; details: human
# HCC 2998 [15] = test: Concentration required to achieve total growth inhibition against colon HCC2998 cancer cell line; type: functional; details: Homo sapiens
# HCT-116 [16] = test: inhibition against colon HCT116 cancer cell line; type: functional; details: Homo sapiens
# HCC 2998 [17] = test: inhibition against colon HCC2998 cancer cell line; type: functional; details: Homo sapiens
# HCC 2998 [18] = test: Concentration of the drug required to achieve 50% cytotoxicity against colon HCC2998 cancer cell line; type: cell-based; details: human
# HT-29 [19] = test: Concentration of the drug required to achieve 50% cytotoxicity against colon HT-29 cancer cell line; type: cell-based; details: human
# HT-29 [20] = test: inhibition against colon HT-29 cancer cell line; type: functional; details: Homo sapiens
# HT-29 [21] = test: Concentration required to achieve total growth inhibition against colon HT-29 cancer cell line; type: functional; details: Homo sapiens
# KM12 [22] = test: Concentration required to achieve total growth inhibition against colon KM12 cancer cell line; type: functional; details: Homo sapiens
# K562 [23] = test: Concentration required to achieve total growth inhibition against leukemia K-562 cell line; type: functional; details: Homo sapiens
# KM12 [24] = test: inhibition against colon KM12 cancer cell line; type: functional; details: Homo sapiens
# KM12 [25] = test: Concentration of the drug required to achieve 50% cytotoxicity against colon KM12 cancer cell line; type: cell-based; details: human
# MOLT-4 [26] = test: inhibition against leukemia MOLT-4 cell line; type: functional; details: Homo sapiens
# LOX IMVI [27] = test: inhibition against melanoma LOX IMVI cell line; type: functional; details: Homo sapiens
# LOX IMVI [28] = test: Concentration of the drug required to achieve 50% cytotoxicity against melanoma LOX IMVI cell line; type: cell-based; details: human
# LOX IMVI [29] = test: Concentration required to achieve total growth inhibition against melanoma LOX IMVI cell line; type: functional; details: Homo sapiens
# MCF7 [30] = test: Concentration required to achieve total growth inhibition against breast MCF-7 cancer cell line; type: functional; details: Homo sapiens
# MCF7 [31] = test: Concentration of the drug required to achieve 50% cytotoxicity against breast MCF-7 cancer cell line; type: cell-based; details: human
# Malme-3M [32] = test: inhibition against melanoma MALME-3M cell line; type: functional; details: Homo sapiens
# Malme-3M [33] = test: Concentration of the drug required to achieve 50% cytotoxicity against melanoma MALME-3M cell line; type: cell-based; details: human
# MOLT-4 [34] = test: Concentration required to achieve total growth inhibition against leukemia MOLT-4 cell line; type: functional; details: Homo sapiens
# Malme-3M [35] = test: Concentration required to achieve total growth inhibition against melanoma MALME-3M cell line; type: functional; details: Homo sapiens
# MOLT-4 [36] = test: Concentration of the drug required to achieve 50% cytotoxicity against leukemia MOLT-4 cell line; type: cell-based; details: human
# NCI/ADR-RES [37] = test: inhibition against breast NCI/ ADR-RES cancer cell line; type: functional; details: Homo sapiens
# NCI/ADR-RES [38] = test: Concentration of the drug required to achieve 50% cytotoxicity against breast NCI/ ADR-RES cancer cell line; type: cell-based; details: human
# NCI/ADR-RES [39] = test: Concentration required to achieve total growth inhibition against breast NCI/ ADR-RES cancer cell line; type: functional; details: Homo sapiens
# PC-3 [40] = test: Concentration of the drug required to achieve 50% cytotoxicity against prostate PC-3 cell line; type: cell-based; details: human
# PC-3 [41] = test: inhibition against prostate PC-3 cell line; type: functional; details: Homo sapiens
# Plasmodium falciparum = test: In vitro antimalarial activity against Plasmodium falciparum HB3 by [3H]hypoxanthine uptake; type: functional, organism-based
# PC-3 [42] = test: Concentration required to achieve total growth inhibition against prostate PC-3 cell line; type: functional; details: Homo sapiens
# RPMI-8226 [43] = test: Concentration of the drug required to achieve 50% cytotoxicity against leukemia RPMI-8226 cell line; type: cell-based; details: human
# RPMI-8226 [44] = test: Concentration required to achieve total growth inhibition against leukemia RPMI-8226 cell line; type: functional; details: Homo sapiens
# SW-620 [45] = test: inhibition against colon SW-620 cancer cell line; type: functional; details: Homo sapiens
# SW-620 [46] = test: Concentration of the drug required to achieve 50% cytotoxicity against colon SW-620 cancer cell line; type: cell-based; details: human
# SR [47] = test: inhibition against leukemia SR cell line; type: functional; details: Homo sapiens
# SR [48] = test: Concentration of the drug required to achieve 50% cytotoxicity against leukemia SR cell line; type: cell-based; details: human
# SR [49] = test: Concentration required to achieve total growth inhibition against leukemia SR cell line; type: functional; details: Homo sapiens
# SW-620 [50] = test: Concentration required to achieve total growth inhibition against colon SW-620 cancer cell line; type: functional; details: Homo sapiens
# SK-MEL-5 [51] = test: inhibition against melanoma SK-MEL-5 cell line; type: functional; details: Homo sapiens
# SK-MEL-5 [52] = test: Concentration required to achieve total growth inhibition against melanoma SK-MEL-5 cell line; type: functional; details: Homo sapiens
# T47D [53] = test: inhibition against breast T-47D cancer cell line; type: functional; details: Homo sapiens
# T47D [54] = test: Concentration of the drug required to achieve 50% cytotoxicity against breast T-47D cancer cell line; type: cell-based; details: human
# T47D [55] = test: Concentration required to achieve total growth inhibition against breast T-47D cancer cell line; type: functional; details: Homo sapiens
# UACC-62 [56] = test: inhibition against melanoma UACC-62 cell line; type: functional; details: Homo sapiens
# UACC-62 [57] = test: Concentration of the drug required to achieve 50% cytotoxicity against melanoma UACC-62 cell line; type: cell-based; details: human
# UACC-62 [58] = test: Concentration required to achieve total growth inhibition against melanoma UACC-62 cell line; type: functional; details: Homo sapiens
# HL-60 [59] = test: Inhibitory concentration against HL60 cells; type: functional, cell-based; details: Homo sapiens; in short: as §1
# SK-MEL-5 [60] = test: Concentration of the drug required to achieve 50% cytotoxicity against melanoma SK-MEL-5 cell line; type: cell-based; details: human
# RPMI-8226 [61] = test: inhibition against leukemia RPMI-8226 cell line; type: functional; details: Homo sapiens
# K562 [62] = test: inhibition against leukemia K-562 cell line; type: functional; details: Homo sapiens
# MCF7 [63] = test: inhibition against breast MCF-7 cancer cell line; type: functional; details: Homo sapiens
compound,measurement,setting,value
"COP(=O)(OCC[C@H]1O[C@@H]2OC3(C)CC[C@H]4[C@H](C)CC[C@@H]([C@H]1C)[C@@]24OO3)OCC[C@H]1O[C@@H]2OC3(C)CC[C@H]4[C@H](C)CC[C@@H]([C@H]1C)[C@@]24OO3 (single isomer, unassigned)",IC50,Jurkat,7.7 µM
same,LC50,CCRF-CEM [1],100 µM
same,LC50,CCRF-CEM [2],20 µM
same,TGI,CCRF-CEM [3],30 µM
same,GI50,COLO 205 [4],< 0.01 µM
same,GI50,CCRF-CEM [5],0.769 µM
same,LC50,COLO 205 [6],2.59 µM
same,TGI,COLO 205 [7],0.21 µM
same,TGI,HCT-15 [8],14.4 µM
same,LC50,HCT-15 [9],38.7 µM
same,TGI,HCT-116 [10],32.6 µM
same,GI50,HCT-15 [11],< 0.01 µM
same,GI50,HL-60 [12],< 0.01 µM
same,TGI,HL-60 [13],1 µM
same,LC50,HCT-116 [14],> 100 µM
same,TGI,HCC 2998 [15],16.4 µM
same,GI50,HCT-116 [16],1.85 µM
same,GI50,HCC 2998 [17],1.25 µM
same,LC50,HCC 2998 [18],52.9 µM
same,LC50,HT-29 [19],40 µM
same,GI50,HT-29 [20],< 0.01 µM
same,TGI,HT-29 [21],12.6 µM
same,TGI,KM12 [22],12.6 µM
same,TGI,K562 [23],1.17 µM
same,GI50,KM12 [24],< 0.01 µM
same,LC50,KM12 [25],40 µM
same,GI50,MOLT-4 [26],< 0.01 µM
same,GI50,LOX IMVI [27],< 0.01 µM
same,LC50,LOX IMVI [28],52.9 µM
same,TGI,LOX IMVI [29],16.4 µM
same,TGI,MCF7 [30],18.3 µM
same,LC50,MCF7 [31],72.2 µM
same,GI50,Malme-3M [32],0.0474 µM
same,LC50,Malme-3M [33],> 100 µM
same,TGI,MOLT-4 [34],9.8 µM
same,TGI,Malme-3M [35],32.6 µM
same,LC50,MOLT-4 [36],33.5 µM
same,GI50,NCI/ADR-RES [37],0.994 µM
same,LC50,NCI/ADR-RES [38],75.5 µM
same,TGI,NCI/ADR-RES [39],22.1 µM
same,LC50,PC-3 [40],70.3 µM
same,GI50,PC-3 [41],< 0.01 µM
same,IC50,Plasmodium falciparum,0.09 nM
same,TGI,PC-3 [42],18.8 µM
same,LC50,RPMI-8226 [43],> 100 µM
same,TGI,RPMI-8226 [44],13.7 µM
same,GI50,SW-620 [45],< 0.01 µM
same,LC50,SW-620 [46],40 µM
same,GI50,SR [47],< 0.01 µM
same,LC50,SR [48],> 100 µM
same,TGI,SR [49],2.84 µM
same,TGI,SW-620 [50],12.6 µM
same,GI50,SK-MEL-5 [51],0.199 µM
same,TGI,SK-MEL-5 [52],15.2 µM
same,GI50,T47D [53],< 0.01 µM
same,LC50,T47D [54],25.6 µM
same,TGI,T47D [55],< 10 µM
same,GI50,UACC-62 [56],0.486 µM
same,LC50,UACC-62 [57],42.9 µM
same,TGI,UACC-62 [58],18.4 µM
same,IC50,HL-60 [59],0.143 µM
same,LC50,SK-MEL-5 [60],38.9 µM
same,GI50,RPMI-8226 [61],< 0.01 µM
same,GI50,K562 [62],< 0.01 µM
same,GI50,MCF7 [63],0.0503 µM
